Data taken from ChEMBL document CHEMBL1126854, “A series of penicillin derived C2-symmetric inhibitors of HIV-1 proteinase: synthesis, mode of interaction, and structure-activity relationships” (J Med Chem, 1993).

Tests used:
[1] = Volume of distribution in Cynomolgus monkey at a dose of 5 mg/kg given intravenously; type: ADME, organism-based, Macaca fascicularis; parameters: dose 5 mg/kg, route intravenous; settings: in vivo, iv, read-out: Distribution
Outline: (§1)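 Single intravenous dose in a vehicle of ethanol (10–20%), polyethyleneglycol (10%) and saline. Doses were 5 mg/kg for CD rats (n = 2 per time point), 1 mg/kg for beagles (n = 2) and 5 mg/kg for cynomolgus monkeys (n = 2). Plasma t1/2, plasma clearance and steady-state volume of distribution were derived.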

[2] = Plasma clearance in Cynomolgus monkey at a dose of 5 mg/kg given intravenously; type: ADME, organism-based, Macaca fascicularis; parameters: dose 5 mg/kg, route intravenous; settings: iv; outline: as §1
[3] = tested on: Human immunodeficiency virus 1; experiment: Inhibitory effects on HIV-1 induced syncytium formation in C8166 cells; type: functional, organism-based; settings: Human immunodeficiency virus 1, C8166
Outline: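 C8166 cells were infected with HIV-1 RF at moi 1×10^-3 and plated at 10^5 cells/well. Compound in Me2SO was serially diluted in RPMI 1640 from 50 to 0.05 μg/mL. Cells were kept 3–4 days at 37 °C, 5% CO2, and checked daily for syncytia. Syncytia were scored against untreated infected controls, and EC50 was calculated as 50% reduction of cytopathic effect.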

[4] = Half-life in Beagles dog at a dose of 1 mg/kg given intravenously; type: ADME, organism-based, Canis lupus familiaris; parameters: dose 1 mg/kg, route intravenous; settings: beagle, in vivo, iv; outline: as §1
[5] = Volume of distribution in CD rat at a dose of 5 mg/kg given intravenously; type: ADME, organism-based; parameters: dose 5 mg/kg, route intravenous; settings: in vivo, iv, read-out: Distribution; outline: as §1
[6] = Plasma clearance in CD rat at a dose of 5 mg/kg given intravenously; type: ADME, organism-based; parameters: dose 5 mg/kg, route intravenous; settings: iv; outline: as §1
[7] = Half-life in Cynomolgus monkey at a dose of 5 mg/kg given intravenously; type: ADME, organism-based, Macaca fascicularis; parameters: dose 5 mg/kg, route intravenous; settings: in vivo, iv; outline: as §1
[8] = Volume of distribution in Beagles dog at a dose of 1 mg/kg given intravenously; type: ADME, organism-based, Canis lupus familiaris; parameters: dose 1 mg/kg, route intravenous; settings: beagle, in vivo, iv, read-out: Distribution; outline: as §1
[9] = tested on: MT4; experiment: Inhibition of cytopathic effect of HIV-1 strain RF in MT-4 cell culture; type: functional, cell-based; settings: Homo sapiens
Outline: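 MT-4 cells at 10^6 cells/mL in RPMI 1640 were infected with HIV-1 RF at moi 2×10^-3 (5×10^4 cells/well). Compound in Me2SO was diluted in 10-fold steps from 100 to 0.01 μg/mL. Cells were kept 7 days at 37 °C, 5% CO2, then given MTT for 60 min. Acidified 2-propanol was added and A540 read. EC50 for 50% inhibition of formazan conversion is the mean of duplicates; toxicity was assayed at the same concentrations.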

[10] = Plasma clearance in Beagles dog at a dose of 1 mg/kg given intravenously; type: ADME, organism-based, Canis lupus familiaris; parameters: dose 1 mg/kg, route intravenous; settings: beagle, iv; outline: as §1
[11] = Half-life in CD rat at a dose of 5 mg/kg given intravenously; type: ADME, organism-based; parameters: dose 5 mg/kg, route intravenous; settings: in vivo, iv; outline: as §1
[12] = biological target: Human immunodeficiency virus type 1 protease (Human immunodeficiency virus 1, UniProt Q72874); experiment: Inhibitory activity against HIV-1 Protease
Outline: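 Buffer: 20 mM MES pH 6.0, 2 M NaCl, 5 mM DTT, 2 mM EDTA. Compounds in 25% Me2SO over a concentration range. Incubated 60 min at 37 °C with shaking, then filtered; released radioactivity counted by scintillation. IC50 from duplicate means, standardized to a reference-compound control.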

Structure (SMILES) | EC50 [3] [nM] | EC50 [9] [nM] | IC50 [12] [nM] | also measured
CCNC(=O)[C@@H](NC(=O)Cc1ccccc1)[C@@H]1N[C@@H](C(=O)NCCNC(=O)[C@@H]2N[C@@H]([C@H](NC(=O)Cc3ccccc3)C(=O)NCC)SC2(C)C)C(C)(C)S1 | 1100 | 5400 |  | Vd [1]: 17 L; clearance [2]: 200 mL/min; half-life [4]: 4 h; Vd [5]: 2.8 L; clearance [6]: 12 mL/min; half-life [7]: 1.2 h; Vd [8]: 50 L; clearance [10]: 300 mL/min; half-life [11]: 5 h
CC1(C)S[C@H]([C@H](NC(=O)Cc2ccccc2)C(=O)N2CCCCC2)N[C@H]1C(=O)NCCNC(=O)[C@@H]1N[C@@H]([C@H](NC(=O)Cc2ccccc2)C(=O)N2CCCCC2)SC1(C)C | 230 | 1800 | 6.9 | 
CCNC(=O)[C@@H](NS(=O)(=O)Cc1ccccc1)[C@@H]1N[C@@H](C(=O)NCCNC(=O)[C@@H]2N[C@@H]([C@H](NS(=O)(=O)Cc3ccccc3)C(=O)NCC)SC2(C)C)C(C)(C)S1 | 13000 | 32000 | 58 | 
CCNC(=O)[C@@H](NC(=O)c1ccccc1-c1ccccc1)[C@@H]1N[C@@H](C(=O)NCCNC(=O)[C@@H]2N[C@@H]([C@H](NC(=O)c3ccccc3-c3ccccc3)C(=O)NCC)SC2(C)C)C(C)(C)S1 | 170 | 30 | 9.9 | 
CN(C)c1ccc(CNC(=O)[C@@H](NC(=O)Cc2ccccc2)[C@@H]2N[C@@H](C(=O)NCCNC(=O)[C@@H]3N[C@@H]([C@H](NC(=O)Cc4ccccc4)C(=O)NCc4ccc(N(C)C)cc4)SC3(C)C)C(C)(C)S2)cc1 | 20 | < 10 | 47 | 
CC1(C)S[C@H]([C@H](NC(=O)Cc2ccccn2)C(=O)NCc2ccc(Cl)cc2Cl)N[C@H]1C(=O)NCCNC(=O)[C@@H]1N[C@@H]([C@H](NC(=O)Cc2ccccn2)C(=O)NCc2ccc(Cl)cc2Cl)SC1(C)C | 240 | 530 | 14 | 
CC1(C)S[C@H]([C@H](NC(=O)Cc2ccccc2)C(=O)NCC2CCCCC2)N[C@H]1C(=O)NCCNC(=O)[C@@H]1N[C@@H]([C@H](NC(=O)Cc2ccccc2)C(=O)NCC2CCCCC2)SC1(C)C | 60 | 8200 | 40 | 
CN(C)c1ccc(CNC(=O)[C@@H](NC(=O)c2ccccc2-c2ccccc2)[C@@H]2N[C@@H](C(=O)NCCNC(=O)[C@@H]3N[C@@H]([C@H](NC(=O)c4ccccc4-c4ccccc4)C(=O)NCc4ccc(N(C)C)cc4)SC3(C)C)C(C)(C)S2)cc1 | 30 | < 10 | 0.23 | 
